# System: T1, O5AN1
# T1 sequence (whole entry): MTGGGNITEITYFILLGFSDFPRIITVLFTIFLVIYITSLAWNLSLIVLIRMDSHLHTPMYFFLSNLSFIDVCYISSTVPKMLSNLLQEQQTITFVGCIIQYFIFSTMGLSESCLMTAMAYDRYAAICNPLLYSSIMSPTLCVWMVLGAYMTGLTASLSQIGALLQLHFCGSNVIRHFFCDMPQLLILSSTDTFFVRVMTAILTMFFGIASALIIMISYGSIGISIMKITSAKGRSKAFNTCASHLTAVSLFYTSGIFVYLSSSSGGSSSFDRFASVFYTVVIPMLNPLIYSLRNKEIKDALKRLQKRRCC
# Conditions: stereoisomer not certain
# How it was run: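 Each entry records the cell line, G-protein, co-transfected protein and tags used. Methods varied with the source, often transient luciferase assays in mammalian cell lines. A receptor–molecule pair is called responsive (active) if the original authors judged its signal statistically different from baseline and non-responsive (inactive) otherwise.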
row,Compound,odorant receptor agonist call
1,Cc1c([N+](=O)[O-])c(C)c([N+](=O)[O-])c(C(C)(C)C)c1[N+](=O)[O-],active
2,CC(=O)c1cc(C(C)(C)C)cc2c1CCC2(C)C,inactive
3,CC(=O)c1cc2c(cc1C)C(C)(C)C(C)CC2(C)C (stereo not drawn),inactive

# Reference: the M2OR odorant receptor database
